Experiments:
[1] = species on record: Homo sapiens; test: Selectivity ratio of Ki for human NOX2 to Ki for human NOX4
In short: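 Ratio of Ki values from the Amplex Red membrane ROS assay (PMN membranes for Nox2, Nox4-overexpressing membranes), NADPH-triggered, 1 nM–100 µM, 20 min at 37 °C; Ki via Cheng-Prusoff.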

[2] = molecular target: T1, Cytochrome P450 1A2 (Homo sapiens, UniProt P05177); test: Inhibition of human recombinant CYP1A2 assessed as inhibition of fluorescent metabolite formation; assay type: ADME
T1 sequence (P05177 whole entry): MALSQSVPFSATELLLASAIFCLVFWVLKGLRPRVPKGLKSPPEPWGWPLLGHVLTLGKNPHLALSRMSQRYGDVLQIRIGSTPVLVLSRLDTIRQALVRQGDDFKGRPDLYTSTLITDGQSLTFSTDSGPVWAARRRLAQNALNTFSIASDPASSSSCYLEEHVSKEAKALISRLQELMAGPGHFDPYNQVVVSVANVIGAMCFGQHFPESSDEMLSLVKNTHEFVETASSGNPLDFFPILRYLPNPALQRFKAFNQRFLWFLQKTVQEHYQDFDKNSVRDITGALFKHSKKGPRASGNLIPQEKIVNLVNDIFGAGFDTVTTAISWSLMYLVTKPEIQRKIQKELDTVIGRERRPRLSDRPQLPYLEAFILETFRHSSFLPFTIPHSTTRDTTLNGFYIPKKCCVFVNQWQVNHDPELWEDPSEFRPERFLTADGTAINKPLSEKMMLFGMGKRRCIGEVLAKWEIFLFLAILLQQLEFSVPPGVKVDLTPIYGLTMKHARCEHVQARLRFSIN
In short: (§1)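 Compound 0.1–25 µM (0.3% DMSO) incubated with microsomes, NADPH and isoform-specific probe substrate. CYP2C19, 2C9, 2D6, 3A4 metabolites measured by mass spectrometry; CYP1A2 by fluorescent metabolite. IC50 from reduced metabolite formation versus vehicle.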

[3] = molecular target: Cytochrome P450 2C9 (Homo sapiens, UniProt P11712); test: Inhibition of human recombinant CYP2C9 by mass spectrophotometry; assay type: ADME; in short: as §1
Sequence of Cytochrome P450 2C9 (P11712 whole entry): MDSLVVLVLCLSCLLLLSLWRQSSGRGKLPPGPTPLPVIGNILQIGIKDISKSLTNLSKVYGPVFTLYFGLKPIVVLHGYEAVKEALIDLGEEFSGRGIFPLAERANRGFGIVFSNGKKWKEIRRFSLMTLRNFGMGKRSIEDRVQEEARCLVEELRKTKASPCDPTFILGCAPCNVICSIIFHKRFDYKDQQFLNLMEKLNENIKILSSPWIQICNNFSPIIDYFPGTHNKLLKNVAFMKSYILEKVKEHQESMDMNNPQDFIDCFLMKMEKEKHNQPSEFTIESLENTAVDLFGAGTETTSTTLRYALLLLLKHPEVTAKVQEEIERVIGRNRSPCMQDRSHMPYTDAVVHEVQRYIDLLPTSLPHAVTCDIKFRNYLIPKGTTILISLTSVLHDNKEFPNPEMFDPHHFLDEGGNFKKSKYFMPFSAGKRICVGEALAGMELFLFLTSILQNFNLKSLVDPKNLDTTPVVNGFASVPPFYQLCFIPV

[4] = molecular target: hERG (Homo sapiens, UniProt Q12809); test: Inhibition of hERG at 1 uM by patch clamp assay; assay type: toxicity
Sequence of hERG (Q12809 whole entry): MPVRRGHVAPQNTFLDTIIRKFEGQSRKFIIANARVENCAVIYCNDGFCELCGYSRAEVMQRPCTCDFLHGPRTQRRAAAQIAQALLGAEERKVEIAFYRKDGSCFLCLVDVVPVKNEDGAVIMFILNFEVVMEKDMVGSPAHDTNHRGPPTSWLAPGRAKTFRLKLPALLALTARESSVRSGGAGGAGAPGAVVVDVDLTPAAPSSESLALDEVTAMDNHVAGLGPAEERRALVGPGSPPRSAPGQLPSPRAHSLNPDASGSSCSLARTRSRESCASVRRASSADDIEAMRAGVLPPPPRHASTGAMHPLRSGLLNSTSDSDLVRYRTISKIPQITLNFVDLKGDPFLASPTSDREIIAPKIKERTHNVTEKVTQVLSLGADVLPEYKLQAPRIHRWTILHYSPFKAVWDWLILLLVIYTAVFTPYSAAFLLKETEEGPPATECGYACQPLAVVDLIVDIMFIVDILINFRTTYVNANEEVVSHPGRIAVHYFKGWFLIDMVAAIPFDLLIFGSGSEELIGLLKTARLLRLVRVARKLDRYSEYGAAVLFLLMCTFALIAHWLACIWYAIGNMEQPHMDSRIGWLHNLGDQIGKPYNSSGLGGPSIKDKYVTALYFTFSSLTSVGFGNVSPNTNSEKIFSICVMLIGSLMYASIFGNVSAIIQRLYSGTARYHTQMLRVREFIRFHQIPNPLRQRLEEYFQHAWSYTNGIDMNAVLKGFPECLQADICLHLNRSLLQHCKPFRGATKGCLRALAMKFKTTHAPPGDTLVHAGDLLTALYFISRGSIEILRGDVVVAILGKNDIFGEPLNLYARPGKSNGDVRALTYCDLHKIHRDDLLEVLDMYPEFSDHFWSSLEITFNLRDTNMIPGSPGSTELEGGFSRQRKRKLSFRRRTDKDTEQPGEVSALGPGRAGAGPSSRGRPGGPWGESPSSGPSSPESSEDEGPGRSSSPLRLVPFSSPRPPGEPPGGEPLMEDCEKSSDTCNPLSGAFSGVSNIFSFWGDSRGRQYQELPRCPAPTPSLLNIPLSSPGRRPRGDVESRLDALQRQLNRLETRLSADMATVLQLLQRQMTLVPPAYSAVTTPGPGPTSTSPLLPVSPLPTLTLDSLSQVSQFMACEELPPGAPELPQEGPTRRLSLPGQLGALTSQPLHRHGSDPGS

[5] = system: Mus musculus; test: Antifibrotic activity in C57BL/6 mouse pulmonary fibrosis curative model assessed as reduction in bleomycin-induced collagen deposition at 10 mg/kg, po qd administered 10 days post challenge […] measured on day 25 by SIRCOL assay; assay type: functional
In short: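 Male C57BL/6 mice (9–10 weeks) under ketamine/xylazine given 0.0125 U bleomycin intratracheally in 40 µL saline. Daily oral dosing at 10 mL/kg in 3% DMSO then aqueous 0.5% CMC/0.25% Tween 20. Whole-lung collagen by Sircol dye binding (0.5 M acetic acid extraction overnight, 540 nm, rat-tail collagen standard), µg per lung.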

Ratio Ki [1]: 18.6 | IC50 [2]: > 25 µM | IC50 [3]: > 25 µM
SMILES: Cl.O=c1c2c3n(c(=O)cc2[nH]n1-c1ccccc1Cl)CCCN(Cc1ccccc1)C3
inhibition at 1 µM [4]: 8.7% | inhibition in vivo at 10 mg/kg [5]: 64%
